Experimental data taken from ChEMBL document CHEMBL1126885, “Alkylpurines as immunopotentiating agents. Synthesis and antiviral activity of certain alkylguanines” (1993).

Assays:
Semliki Forest virus [1] = test: In vivo antiviral protection against lethal Forest virus (SFV) infection at dosage of 200 mg/kg tested in 12 mice; type: functional
Outline: (§1)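 Female Swiss Webster mice, about 20 g, in groups of 12. Compound or placebo was dissolved in 2% aqueous sodium bicarbonate and given intraperitoneally 24 and 18 h before a lethal SFV challenge (10 LD50, pretitrated in mice). Treatment lasted 1 day. Survival was followed for 21 days, and survivor numbers were compared with placebo by two-tailed Fisher exact test.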

Semliki Forest virus [2] = test: In vivo antiviral protection against lethal Forest virus (SFV) infection at dosage of 100 mg/kg tested in 12 mice; type: functional; outline: as §1

Compound	Activity (Semliki Forest virus [1])	Activity (Semliki Forest virus [2])
CCCCn1cnc2c(O)nc(N)nc21	10	–
CCn1cnc2c(O)nc(N)nc21	1	–
Nc1nc(O)c2ncn(CCCCCCO)c2n1	–	2
CCCCCCCn1c(Br)nc2c(O)nc(N)nc21	1	–
CCCCCCCCn1c(Br)nc2c(O)nc(N)nc21	3	–
C=CCn1c(=S)n(CCCCCC)c2nc(N)nc(O)c21	–	8
Nc1nc(O)c2nc(Br)n(CCCCCCO)c2n1	–	2
CCCCCCn1c(Cl)nc2c(O)nc(N)nc21	–	7
CCCCCn1c(S)nc2c(O)nc(N)nc21	8	–
CCCCCCCCn1cnc2c(O)nc(N)nc21	1	–
CCCCCCn1c(O)nc2c(O)nc(N)nc21	–	1
CCCCCCn1c(=O)n(C)c2c(O)nc(N)nc21	11	–
CCCCCCn1c(CC)nc2c(O)nc(N)nc21	–	3
CCCCn1c(Br)nc2c(O)nc(N)nc21	6	–
CCCCCCn1c(S)nc2c(O)nc(N)nc21	1	–
CCCn1cnc2c(O)nc(N)nc21	2	–
CCCCCCn1c(Br)nc2c(O)nc(N)nc21	4	–
CCCCCCn1c(C)nc2c(O)nc(N)nc21	–	0
CCCCCCn1c(S)nc2c(S)nc(N)nc21	–	0
CCCCCn1cnc2c(O)nc(N)nc21	8	–
CCCCCn1c(Br)nc2c(O)nc(N)nc21	8	–
Nc1nc(O)c2ncn(C3CCCCC3)c2n1	0	–
C=CCSc1nc2c(O)nc(N)nc2n1CCCCCC	–	6
N#CCCCCCn1cnc2c(O)nc(N)nc21	–	5
CCCCCCn1cnc2c(O)nc(N)nc21	12	–
Nc1nc(O)c2ncn(C3CCCC3)c2n1	0	–
C[C@]1(CO)OC(n2c(=O)sc3c(O)nc(N)nc32)[C@H](O)[C@@H]1O (some centres not stated)	–	11
